Experimental data taken from ChEMBL document CHEMBL1122206, “Use of adenine nucleotide derivatives to assess the potential of exo-active-site-directed reagents as species- or isozyme-specific enzyme inactivators. 5. Interactions of adenosine 5'-triphosphate derivatives with rat pyruvate kinases, Escherichia coli thymidine kinase, and yeast and rat …” (1982).

Key:
[1] = molecular target: T1, Hexokinase-1 (Rattus norvegicus) (UniProt P05708); assay: Time dependent inhibition of Hexokinase type I activity after 6 h, at 22 degrees celsius, at 5 mM compound
T1 sequence (whole entry): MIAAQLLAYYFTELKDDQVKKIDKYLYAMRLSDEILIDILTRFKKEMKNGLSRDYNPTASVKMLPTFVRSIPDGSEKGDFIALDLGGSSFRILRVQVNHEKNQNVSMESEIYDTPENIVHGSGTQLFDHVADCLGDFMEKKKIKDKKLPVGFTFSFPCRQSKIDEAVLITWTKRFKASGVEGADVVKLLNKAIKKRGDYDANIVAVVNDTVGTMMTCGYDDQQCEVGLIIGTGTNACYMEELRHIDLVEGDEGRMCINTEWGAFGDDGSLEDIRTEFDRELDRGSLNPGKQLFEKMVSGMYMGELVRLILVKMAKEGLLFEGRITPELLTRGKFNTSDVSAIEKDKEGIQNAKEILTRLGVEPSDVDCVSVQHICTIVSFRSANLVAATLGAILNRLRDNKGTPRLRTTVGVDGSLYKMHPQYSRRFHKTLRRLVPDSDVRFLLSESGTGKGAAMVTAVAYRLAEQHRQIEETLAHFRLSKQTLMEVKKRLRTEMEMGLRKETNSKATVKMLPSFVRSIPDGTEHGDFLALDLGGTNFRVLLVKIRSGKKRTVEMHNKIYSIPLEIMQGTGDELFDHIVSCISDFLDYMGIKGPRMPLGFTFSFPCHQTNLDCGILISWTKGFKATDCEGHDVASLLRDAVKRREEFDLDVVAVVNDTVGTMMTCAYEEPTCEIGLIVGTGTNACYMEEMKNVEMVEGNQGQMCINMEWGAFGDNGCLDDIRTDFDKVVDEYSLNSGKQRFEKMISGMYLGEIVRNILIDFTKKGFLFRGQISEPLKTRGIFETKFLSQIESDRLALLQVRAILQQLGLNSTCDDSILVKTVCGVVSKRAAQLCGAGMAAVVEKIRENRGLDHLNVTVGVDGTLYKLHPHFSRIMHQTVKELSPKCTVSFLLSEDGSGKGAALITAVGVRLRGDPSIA

[2] = molecular target: T2, Hexokinase-3 (Rattus norvegicus) (UniProt P27926); assay: Time dependent inhibition of Hexokinase type III activity after 6 h, at 22 degrees celsius, at 5 mM
T2 sequence (whole entry): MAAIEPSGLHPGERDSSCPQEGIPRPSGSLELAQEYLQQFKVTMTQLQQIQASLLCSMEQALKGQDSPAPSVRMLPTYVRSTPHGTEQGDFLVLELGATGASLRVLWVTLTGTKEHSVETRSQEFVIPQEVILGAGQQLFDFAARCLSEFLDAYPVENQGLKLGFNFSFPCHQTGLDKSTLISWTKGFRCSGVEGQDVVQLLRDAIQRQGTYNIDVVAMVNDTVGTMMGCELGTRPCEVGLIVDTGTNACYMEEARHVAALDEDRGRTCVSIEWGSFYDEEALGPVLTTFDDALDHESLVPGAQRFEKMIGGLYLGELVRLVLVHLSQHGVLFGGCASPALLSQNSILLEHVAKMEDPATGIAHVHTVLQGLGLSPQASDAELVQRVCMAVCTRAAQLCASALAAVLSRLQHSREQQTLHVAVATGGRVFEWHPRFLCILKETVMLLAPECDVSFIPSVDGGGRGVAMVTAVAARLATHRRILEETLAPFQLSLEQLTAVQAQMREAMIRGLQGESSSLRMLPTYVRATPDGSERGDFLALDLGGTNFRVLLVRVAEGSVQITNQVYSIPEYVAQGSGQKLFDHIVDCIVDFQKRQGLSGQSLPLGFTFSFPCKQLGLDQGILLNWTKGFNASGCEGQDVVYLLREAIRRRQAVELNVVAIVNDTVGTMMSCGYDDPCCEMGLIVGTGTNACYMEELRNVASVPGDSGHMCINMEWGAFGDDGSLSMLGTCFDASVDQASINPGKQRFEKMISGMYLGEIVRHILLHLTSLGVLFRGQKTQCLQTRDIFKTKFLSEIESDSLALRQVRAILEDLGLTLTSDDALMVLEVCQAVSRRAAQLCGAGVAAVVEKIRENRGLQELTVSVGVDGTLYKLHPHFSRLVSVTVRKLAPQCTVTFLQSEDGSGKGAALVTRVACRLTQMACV

[3] = molecular target: T3, Hexokinase-2 (Rattus norvegicus) (UniProt P27881); assay: Time dependent inhibition of hexokinase 2 activity after 6 h, at 5 mM compound
T3 sequence (whole entry): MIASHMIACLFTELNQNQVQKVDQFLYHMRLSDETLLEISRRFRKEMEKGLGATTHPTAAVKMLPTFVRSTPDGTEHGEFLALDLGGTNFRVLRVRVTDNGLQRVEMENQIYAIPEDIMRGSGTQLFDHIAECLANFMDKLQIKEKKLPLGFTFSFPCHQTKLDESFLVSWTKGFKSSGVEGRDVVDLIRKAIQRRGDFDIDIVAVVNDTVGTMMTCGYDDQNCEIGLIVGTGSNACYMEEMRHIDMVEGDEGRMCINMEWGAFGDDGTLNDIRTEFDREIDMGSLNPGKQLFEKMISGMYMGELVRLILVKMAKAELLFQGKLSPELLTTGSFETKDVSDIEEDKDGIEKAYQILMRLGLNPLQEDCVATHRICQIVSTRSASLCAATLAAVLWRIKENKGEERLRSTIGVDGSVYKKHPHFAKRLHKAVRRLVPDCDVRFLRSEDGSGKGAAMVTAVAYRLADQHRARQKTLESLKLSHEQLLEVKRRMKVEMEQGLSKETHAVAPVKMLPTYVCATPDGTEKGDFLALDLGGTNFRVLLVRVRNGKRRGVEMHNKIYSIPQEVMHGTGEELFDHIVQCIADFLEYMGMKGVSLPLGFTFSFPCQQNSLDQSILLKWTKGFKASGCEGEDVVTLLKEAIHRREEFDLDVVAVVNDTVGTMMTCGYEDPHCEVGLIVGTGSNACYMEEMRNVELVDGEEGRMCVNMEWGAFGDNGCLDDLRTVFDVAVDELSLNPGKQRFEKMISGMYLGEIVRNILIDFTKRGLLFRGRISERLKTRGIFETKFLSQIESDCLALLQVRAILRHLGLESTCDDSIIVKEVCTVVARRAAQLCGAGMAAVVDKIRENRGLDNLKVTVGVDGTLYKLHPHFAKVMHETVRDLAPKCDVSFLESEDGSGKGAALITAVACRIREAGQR

[4] = molecular target: T1, Hexokinase-1 (Rattus norvegicus); assay: Substrate activity for rat hexokinase I as 1:1 Mg complex at 5.0 mM
Method in brief: (§1)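 Hexokinase activity read at 22 °C as A340 change, coupled to glucose-6-phosphate dehydrogenase, in 0.05 M Tris-HCl pH 7.6 with 6.6 mM MgCl2, 10 mM α-D-glucose and 0.93 mM NADP. Donor was 5.0 mM MgATP derivative (1:1 Mg complex) in place of ATP. Yeast HK was isoelectric-focused. Rat HK I and III came from electrofocused liver extract, HK II from dialysed muscle extract.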

[5] = molecular target: T2, Hexokinase-3 (Rattus norvegicus); assay: Substrate activity for rat hexokinase III as 1:1 Mg complex at 5.0 mM
Method in brief: as §1

[6] = tested on: Saccharomyces cerevisiae; assay: Substrate activity against yeast hexokinase as 1:1 Mg complexes at 5.0 mM
Method in brief: as §1

[7] = Tested for the velocity of 2.8 mM compound relative to that of 2.8 mM MgATP in the assay
Method in brief: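 E. coli TK substrate test. 0.5 h after adding inhibitor, the mixture was diluted to 2.8 mM derivative in thymidine assay medium without ATP and with 1.42 mM MnCl2. Incubated 15 min at 37 °C, in the linear range. [14C]TMP formed was compared with that from 2.8 mM ATP under the same conditions.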

[8] = molecular target: Thymidine kinase (Escherichia coli) (UniProt P23331); assay: Compound was tested for the initial inhibition of thymidine kinase by 1.4 mM compound in the presence of 5.7 mM ATP in Escherichia coli
[9] = molecular target: T3, Hexokinase-2 (Rattus norvegicus); assay: Substrate activity against Rat hexokinase II as 1:1 Mg complex at 5.0 mM
Method in brief: as §1

[10] = molecular target: Thymidine kinase (Escherichia coli) (UniProt P23331); assay: Compound was tested for the lose of thymidine kinase activity after 6 hr, at 0 degrees celsius, with 10 mM ATP derivative. values were expressed in percent
[11] = tested on: Saccharomyces cerevisiae; assay: Time dependent inhibition of hexokinase activity after 6 hr, at 22 degrees celsius, with 5 mM ATP derivative in yeast.
[12] = molecular target: Thymidine kinase (Escherichia coli) (UniProt P23331); assay: Compound was tested for the loss of thymidine kinase activity from Escherichia coli after 6 hr at 0 degrees C at 10 mM

Sequence of Thymidine kinase (Escherichia coli) (P23331 whole entry, looked up): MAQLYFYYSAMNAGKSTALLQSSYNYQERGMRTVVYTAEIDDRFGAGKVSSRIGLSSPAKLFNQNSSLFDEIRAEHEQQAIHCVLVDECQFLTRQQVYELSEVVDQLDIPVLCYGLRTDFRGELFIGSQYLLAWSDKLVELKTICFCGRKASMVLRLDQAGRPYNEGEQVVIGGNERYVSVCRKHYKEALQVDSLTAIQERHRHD

SMILES: Nc1ncnc2c1nc(NCCCCNC(=O)CI)n2[C@@H]1O[C@H](COP(=O)(O)OP(=O)(O)OP(=O)(O)O)[C@@H](O)[C@H]1O
- inhibition [1]: 0%
- inhibition [2]: 0%
- inhibition [3]: 0%

SMILES: CN(CCCCN(C)c1ncnc2c1ncn2[C@@H]1O[C@H](COP(=O)(O)OP(=O)(O)OP(=O)(O)O)[C@@H](O)[C@H]1O)C(=O)CCCNC(=O)CI
- Relative velocity [4]: 0.88
- inhibition [1]: 0%
- Relative velocity [5]: 0.93
- inhibition [2]: 0%
- inhibition [3]: 0%
- Relative velocity [6]: 1.2
- Velocity [7]: > 33%
- inhibition [8]: 0%
- Relative velocity [9]: 0.35
- inhibition [10]: 60%
- inhibition [11]: 0%

SMILES: Nc1ncnc2c1nc(NCCCCCCCCNC(=O)CI)n2[C@@H]1O[C@H](COP(=O)(O)OP(=O)(O)OP(=O)(O)O)[C@@H](O)[C@H]1O
- Relative velocity [4]: 1.16
- Relative velocity [5]: 1.81
- inhibition [2]: 0%
- Relative velocity [6]: 0.54
- Relative velocity [9]: 0.82
- inhibition [12]: 0%

SMILES: CN(CCCCCCN(C)c1ncnc2c1ncn2[C@@H]1O[C@H](COP(=O)(O)OP(=O)(O)OP(=O)(O)O)[C@@H](O)[C@H]1O)C(=O)CCCCCNC(=O)CI
- Velocity [7]: 49%
- inhibition [8]: 5%
- inhibition [10]: 0%

SMILES: O=C(CI)NCCC(=O)NCCCCCCNc1ncnc2c1ncn2[C@@H]1O[C@H](COP(=O)(O)OP(=O)(O)OP(=O)(O)O)[C@@H](O)[C@H]1O
- inhibition [1]: 0%
- inhibition [2]: 0%
- inhibition [3]: 0%
- Velocity [7]: 53%
- inhibition [8]: 1%
- inhibition [10]: 0%
- inhibition [11]: 0%

SMILES: CN(CCCN(C)C(=O)CCCNc1ncnc2c1ncn2[C@@H]1O[C@H](COP(=O)(O)OP(=O)(O)OP(=O)(O)O)[C@@H](O)[C@H]1O)C(=O)CCCNC(=O)CI
- Relative velocity [4]: 0.63
- inhibition [1]: 0%
- Relative velocity [5]: 1.02
- inhibition [2]: 0%
- inhibition [3]: 0%
- Relative velocity [6]: 0.94
- Velocity [7]: > 14%
- inhibition [8]: 8%
- Relative velocity [9]: 0.43
- inhibition [10]: 44%
- inhibition [11]: 0%

SMILES: CN(CCCCN(C)c1ncnc2c1ncn2[C@@H]1O[C@H](COP(=O)(O)OP(=O)(O)OP(=O)(O)O)[C@@H](O)[C@H]1O)C(=O)CCCCCCNC(=O)CI
- Velocity [7]: 55%
- inhibition [8]: 1%
- inhibition [10]: 0%
- inhibition [11]: 0%

SMILES: CC(=O)NCCCCCCCCNc1ncnc2c1ncn2[C@@H]1O[C@H](COP(=O)(O)OP(=O)(O)OP(=O)(O)O)[C@@H](O)[C@H]1O
- Relative velocity [4]: 1.12
- inhibition [1]: 0%
- Relative velocity [5]: 1.25
- inhibition [2]: 0%
- Relative velocity [9]: 0.6
- inhibition [11]: 0%

SMILES: CC(=O)NCCCCCC(=O)N(C)CCCCN(C)c1ncnc2c1ncn2[C@@H]1O[C@H](COP(=O)(O)OP(=O)(O)OP(=O)(O)O)[C@@H](O)[C@H]1O
- Velocity [7]: 41%
- inhibition [12]: 0%

SMILES: Nc1ncnc2c1nc(NCCCCCCNC(=O)CI)n2[C@@H]1O[C@H](COP(=O)(O)OP(=O)(O)OP(=O)(O)O)[C@@H](O)[C@H]1O
- inhibition [1]: 0%
- inhibition [2]: 0%
- inhibition [3]: 0%
- inhibition [11]: 0%

SMILES: O=C(CI)NCCCCCCC(=O)NCCCCCCNc1ncnc2c1ncn2[C@@H]1O[C@H](COP(=O)(O)OP(=O)(O)OP(=O)(O)O)[C@@H](O)[C@H]1O
- inhibition [1]: 0%
- inhibition [3]: 0%
- Velocity [7]: 41%
- inhibition [8]: 12%
- inhibition [10]: 0%
- inhibition [11]: 0%

SMILES: Nc1ncnc2c1nc(NCCNC(=O)CI)n2[C@@H]1O[C@H](COP(=O)(O)OP(=O)(O)OP(=O)(O)O)[C@@H](O)[C@H]1O
- inhibition [1]: 0%
- inhibition [2]: 0%
- inhibition [3]: 0%

SMILES: O=C(CI)NCCCCCC(=O)NCCCCNc1ncnc2c1ncn2[C@@H]1O[C@H](COP(=O)(O)OP(=O)(O)OP(=O)(O)O)[C@@H](O)[C@H]1O
- inhibition [1]: 0%
- inhibition [2]: 0%
- Velocity [7]: 71%
- inhibition [10]: 0%
- inhibition [11]: 0%

SMILES: O=C(CI)NCCCC(=O)NCCCCCCNc1ncnc2c1ncn2[C@@H]1O[C@H](COP(=O)(O)OP(=O)(O)OP(=O)(O)O)[C@@H](O)[C@H]1O
- Relative velocity [4]: 1.3
- inhibition [1]: 0%
- Relative velocity [5]: 2.02
- inhibition [2]: 0%
- inhibition [3]: 0%
- Relative velocity [6]: 1
- Velocity [7]: 36%
- inhibition [8]: 0%
- Relative velocity [9]: 0.91
- inhibition [10]: 0%
- inhibition [11]: 0%
